Data taken from ChEMBL document CHEMBL1132592, “Synthesis of novel 2-benzothiopyran and 3-benzothiepin derivatives and their stimulatory effect on bone formation” (J Med Chem, 1999).

What was measured:
[1] = target: T1, Alkaline phosphatase, tissue-nonspecific isozyme (Mus musculus) (UniProt P09242); assay: Alkaline phosphatase stimulatory activity of 10E-5 M compound in culture of MC3T3-E1 in absence of BMP
T1 sequence (whole entry): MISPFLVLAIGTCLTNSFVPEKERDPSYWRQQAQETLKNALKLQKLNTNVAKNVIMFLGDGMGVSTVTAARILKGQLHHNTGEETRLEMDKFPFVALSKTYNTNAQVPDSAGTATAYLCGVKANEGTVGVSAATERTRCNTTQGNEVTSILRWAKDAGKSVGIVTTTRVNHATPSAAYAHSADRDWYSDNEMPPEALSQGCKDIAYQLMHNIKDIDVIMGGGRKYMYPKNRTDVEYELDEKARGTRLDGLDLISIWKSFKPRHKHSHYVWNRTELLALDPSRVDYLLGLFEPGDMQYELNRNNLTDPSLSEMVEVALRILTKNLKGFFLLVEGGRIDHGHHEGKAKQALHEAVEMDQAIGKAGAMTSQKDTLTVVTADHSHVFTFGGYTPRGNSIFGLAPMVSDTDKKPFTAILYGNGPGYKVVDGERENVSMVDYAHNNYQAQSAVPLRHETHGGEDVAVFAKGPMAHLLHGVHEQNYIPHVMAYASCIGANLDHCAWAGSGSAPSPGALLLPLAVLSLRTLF
Procedure, shortened: (§1)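 Mouse osteoblastic MC3T3-E1 cells, 3000 cells/well, grown 3 days in α-MEM with 10% FBS, then switched to α-MEM with 1% FBS plus compound, with or without recombinant Xenopus BMP-4/7 heterodimer (3 ng/mL), for 3 more days. ALP in lysate supernatant read as absorbance at 405 nm; mean ± SE, n = 6; Dunnett's test vs matching control.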

[2] = target: T1, Alkaline phosphatase, tissue-nonspecific isozyme (Mus musculus); assay: Alkaline phosphatase stimulatory activity of 10E-5 M compound in culture of MC3T3-E1 in presence of 3 ng/mL of BMP; procedure, shortened: as §1
[3] = target: T1, Alkaline phosphatase, tissue-nonspecific isozyme (Mus musculus); assay: Alkaline phosphatase stimulatory activity of 10E-6 M compound in culture of MC3T3-E1 in absence of BMP; procedure, shortened: as §1
[4] = target: T1, Alkaline phosphatase, tissue-nonspecific isozyme (Mus musculus); assay: Alkaline phosphatase stimulatory activity of 10E-6 M compound in culture of MC3T3-E1 in presence of 3 ng/mL of BMP; procedure, shortened: as §1
[5] = target: T2, Alkaline phosphatase, tissue-nonspecific isozyme (Rattus norvegicus) (UniProt P08289); assay: Effect on alkaline phosphatase activity compared to control in culture of rat bone marrow stromal cells, 10E-5 M concentration; assay type: tissue-based
T2 sequence (whole entry): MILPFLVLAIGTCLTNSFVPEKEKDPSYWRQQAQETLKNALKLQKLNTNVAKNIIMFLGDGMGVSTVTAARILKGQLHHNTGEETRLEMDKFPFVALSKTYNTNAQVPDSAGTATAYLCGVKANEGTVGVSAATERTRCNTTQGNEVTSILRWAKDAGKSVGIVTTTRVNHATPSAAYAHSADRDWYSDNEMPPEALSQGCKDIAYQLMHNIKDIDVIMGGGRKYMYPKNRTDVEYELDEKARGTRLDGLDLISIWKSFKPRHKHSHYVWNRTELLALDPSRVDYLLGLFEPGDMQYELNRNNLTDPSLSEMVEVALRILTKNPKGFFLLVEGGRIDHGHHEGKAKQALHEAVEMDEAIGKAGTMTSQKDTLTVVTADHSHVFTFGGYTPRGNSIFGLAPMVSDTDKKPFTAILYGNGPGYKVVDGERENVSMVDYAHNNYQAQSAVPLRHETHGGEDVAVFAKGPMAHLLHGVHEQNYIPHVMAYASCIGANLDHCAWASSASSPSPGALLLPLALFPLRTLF
Procedure, shortened: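 Rat femoral marrow stromal cells subcultured at 4 × 10^4 cells/well in α-MEM with 15% FBS, ascorbate, 10 mM β-glycerophosphate and 10^-7 M dexamethasone. Compound added day 1 to day 10-14, medium refreshed every other day. Lysate ALP (Lowry method) given as fold of control; n = 5–10; Student's t-test.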

[6] = target: T2, Alkaline phosphatase, tissue-nonspecific isozyme (Rattus norvegicus); assay: Effect of 10E-5 M compound on alkaline phosphatase activity in culture of rat bone marrow stromal cells; assay type: tissue-based
Procedure, shortened: (§2)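 Femoral marrow stromal cells from 7-week-old male Sprague-Dawley rats. Primary culture 1 week in α-MEM (10 mM HEPES pH 7.0, 15% FBS, 2 mM glutamine, 50 μg/mL ascorbate, 10 mM β-glycerophosphate, 10^-7 M dexamethasone), 37 °C, 5% CO2. Subcultured at 4 × 10^4 cells/well; compound (10 mM stock in EtOH-DMSO 1:1 or DMF) from day 1 to day 10-14, medium changed every other day. Lysate ALP (Lowry method) in nmol/min/well; mean ± SE, n = 5–10.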

[7] = target: T2, Alkaline phosphatase, tissue-nonspecific isozyme (Rattus norvegicus); assay: Effect of 10E-6 M compound on alkaline phosphatase activity in culture of rat bone marrow stromal cells; procedure, shortened: as §2
[8] = target: T2, Alkaline phosphatase, tissue-nonspecific isozyme (Rattus norvegicus); assay: Effect of 10E-7 M compound on alkaline phosphatase activity in culture of rat bone marrow stromal cells; procedure, shortened: as §2

Compound: CCOP(=O)(Cc1ccc(NC(=O)[C@H]2Cc3cc4c(cc3C(=O)[C@H](C)S2)OCO4)cc1)OCC
- ALP activity [1]: 0.195
- ALP activity [2]: 0.284
- ALP activity [3]: 0.154
- ALP activity [4]: 0.191
- ALP activity [5]: 5.5
- ALP activity [6]: 1640
- ALP activity [7]: 682
- ALP activity [8]: 192
